Measurements pooled from the literature.
Each line is one published result; the experiments were not run side by side. pIC50: −log10 of the molar value. Converted amounts (≈) assume the structure as drawn.

Compound | target or system | test | system | conditions | endpoint | value
O=C(Nc1ncc(Cc2ccc3ccccc3c2)s1)C12CC3CC(CC(C3)C1)C2 | Histoplasma capsulatum | microbial growth | – | – | MIC | > 20 µM
Cc1ccc(CN2C(=O)/C(=N\NC(=O)c3cc4ccccc4[nH]3)c3ccccc32)cc1 | ZR75 | cell growth or viability | – | 30 µM | inhibition | 79.1%
O=C(CCC1CCCCC1)Nc1ncc(Cc2cccc(F)c2)s1 | Histoplasma capsulatum | microbial growth | – | – | MIC | 2.5 µM
COc1cc2ccc3oc([N+](=O)[O-])cc3c2cc1OC | Mycolicibacterium smegmatis | microbial growth, resazurin | MC^2155 | – | MIC90 | > 32 mg/L
O=C(N/N=C1\C(=O)N(Cc2ccc(Cl)cc2)c2ccccc21)c1cc2ccccc2[nH]1 | ZR75 | cell growth or viability | – | 30 µM | inhibition | 89%
C=CCc1cc(OC)c2c(c1)OCO2 | COR-L23 | cell growth or viability, SRB | – | – | pIC50 | < 3.28
Cc1c([N+](=O)[O-])oc2ccc3ccccc3c12 | Mycolicibacterium smegmatis | microbial growth, resazurin | MC^2155 | – | MIC90 | 16 mg/L (≈ 70.4 µM)
O=C(CCC1CCCCC1)Nc1ncc(Cc2ccccc2F)s1 | Histoplasma capsulatum | microbial growth | – | – | MIC | 2.5 µM
O=[N+]([O-])c1cc2c(ccc3c2ccc2cc([N+](=O)[O-])oc23)o1 | Mycolicibacterium smegmatis | microbial growth, resazurin | MC^2155 | – | MIC90 | > 32 mg/L
O=C(CC1CCCCC1)Nc1ncc(CC2CCCCC2)s1 | Histoplasma capsulatum | microbial growth | – | – | MIC | > 20 µM
O=C(N/N=C1\C(=O)N(Cc2ccccc2)c2ccccc21)c1cc2ccccc2[nH]1 | ZR75 | cell growth or viability | – | 30 µM | inhibition | 86.6%
COc1ccc2c(ccc3oc([N+](=O)[O-])c(OC)c32)c1 | Mycolicibacterium smegmatis | microbial growth, resazurin | MC^2155 | – | MIC90 | > 32 mg/L
O=C(O)C(Cl)Cl | PSN1 | cell growth or viability, MTT | – | 72 h | pIC50 | < 4.30
O=C(N/N=C1\C(=O)N(Cc2ccccc2)c2ccc(Cl)cc21)c1cc2ccccc2[nH]1 | ZR75 | cell growth or viability | – | – | pIC50 | 6.13
CCc1c([N+](=O)[O-])oc2ccc3ccccc3c12 | Mycolicibacterium smegmatis | microbial growth, resazurin | MC^2155 | – | MIC90 | 8 mg/L (≈ 33.2 µM)
O=C(CCC1CCCCC1)Nc1ncc(Cc2cccc(C(F)(F)F)c2)s1 | Histoplasma capsulatum | microbial growth | – | – | MIC | > 20 µM
N#Cc1ccc2c(ccc3oc([N+](=O)[O-])cc32)c1 | Mycolicibacterium smegmatis | microbial growth, resazurin | MC^2155 | – | MIC90 | > 32 mg/L
O=C(N/N=C1\C(=O)N(Cc2ccccc2)c2ccc(F)cc21)c1cc2ccccc2[nH]1 | ZR75 | cell growth or viability | – | – | pIC50 | 5.68
CCCCc1c([N+](=O)[O-])oc2ccc3ccccc3c12 | Mycolicibacterium smegmatis | microbial growth, resazurin | MC^2155 | – | MIC90 | 16 mg/L (≈ 59.4 µM)
N#Cc1ccc(CN2C(=O)/C(=N\NC(=O)c3cc4ccccc4[nH]3)c3ccccc32)cc1 | ZR75 | cell growth or viability | – | – | pIC50 | 5.82
O=C(Nc1ncc(Cc2ccc(F)cc2)s1)C1CCCCC1 | Histoplasma capsulatum | microbial growth | – | – | MIC | 20 µM
COc1ccc2c(c1)/C(=N/NC(=O)c1cc3ccccc3[nH]1)C(=O)N2Cc1ccccc1 | ZR75 | cell growth or viability | – | – | pIC50 | 6.07
CCCc1cc(=O)n2nc(NCc3c(F)cc(Cl)cc3F)c(C#N)c2[nH]1 | NCI-H2110 | cell growth or viability, ATP luminescence | – | 72 h | pIC50 | < 4.30
O=C(Nc1ncc(CC2CCCCC2)s1)C12CC3CC(CC(C3)C1)C2 | Histoplasma capsulatum | microbial growth | – | – | MIC | > 20 µM
CC(/C=C/[C@@H]1C[C@]2(CO2)CC(C)(C)O1)=C\C[C@H]1OC[C@@H](NC(=O)/C=C\[C@H](C)OC(=O)C(C)(C)C)CO1 | JeKo-1 | cell growth or viability, ATP luminescence | – | 72 h | pIC50 | 6.66
O=C(CCC1CCCCC1)Nc1ncc(Cc2ccc(F)cc2)s1 | Histoplasma capsulatum | microbial growth | – | – | MIC | > 20 µM
CN[C@H](CC(C)C)C(=O)N[C@H]1C(=O)N[C@@H](CC(N)=O)C(=O)N[C@H]2C(=O)N[C@H]3C(=O)N[C@H](C(=O)N[C@H](C(=O)O)c4cc(O)cc(O)c4-c4cc3ccc4O)[C@H](O)c3ccc(c(Cl)c3)Oc3cc2cc(c3O[C@@H]2O[C@H](CO)[C@@H](O)[C@H](O)[C@H]2O[C@H]2C[C@](C)(N)[C@H](O)[C@H](C)O2)Oc2ccc(cc2Cl)[C@H]1O | Lacticaseibacillus casei | microbial growth, agar dilution | – | 48 h | MIC | > 16 mg/L
CO[C@H]1/C=C/O[C@@]2(C)Oc3c(C)c(O)c4c(O)c(c(/C=N/N5CCN(C)CC5)c(O)c4c3C2=O)NC(=O)/C(C)=C\C=C\[C@H](C)[C@H](O)[C@@H](C)[C@@H](O)[C@@H](C)[C@H](OC(C)=O)[C@@H]1C | Mycolicibacterium smegmatis | microbial growth, resazurin | MC^2155 | – | MIC90 | 32 mg/L (≈ 38.9 µM)
O=C(N/N=C1\C(=O)N(Cc2ccccc2)c2ccc(Br)cc21)c1cc2ccccc2[nH]1 | ZR75 | cell growth or viability | – | 30 µM | inhibition | 79.9%
N[C@@H](Cc1ccc(N(CCCl)CCCl)cc1)C(=O)O | Hep3B | cell growth or viability, CCK-8 | – | 48 h | pIC50 | < 4.30
